The test system of experiment [1] is CEM-SS. The experiment in a line: Anti-HIV-1 activity against CEM-SS cell lines. Type of experiment: functional, cell-based. The following applies: Homo sapiens. The essentials: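 HIV-1 LAI (grown in CEM-SS) infecting CEM-SS cells kept in RPMI + 10% heat-treated FCS; 30-min adsorption, unbound virus washed off, then 5 days culture with graded compound concentrations. Virus output read as reverse transcriptase activity in supernatant. Triplicate per concentration, experiment run twice; IC50 from median-effect plot of dose-effect data.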

Experiment [2] deals with CEM-SS. Kind of experiment: Cytotoxicity towards uninfected CEM-SS cell lines. Type of experiment: functional. The following applies: Homo sapiens. The essentials:
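Uninfected CEM-SS cells exposed 5 days to varied compound concentrations; viability by MTT colorimetric test. CC50 is the concentration halving OD540, from median-effect dose analysis. Triplicate per concentration, experiment repeated twice.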

Experiment [3] has as its system MT4. Kind of experiment: (§1) Cytotoxicity towards uninfected MT-4 cell lines. The experiment is classed as functional. The following applies: Homo sapiens. The essentials:
(§2)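 Uninfected MT4 cells with graded compound levels; viability by MTT reduction to formazan. Triplicate per concentration, experiment run twice.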

For experiment [4], the system named is MT4. The experiment in a line: (§3) Anti-HIV-1 activity against MT-4 cell lines. Type of experiment: functional, cell-based. The following applies: Homo sapiens. The essentials: (§4)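 MT4 cells (RPMI + 10% heat-treated FCS) infected with HIV-1; protection from virus-induced cytopathicity read by MTT reduction to formazan by mitochondrial dehydrogenases. Triplicate per concentration, experiment repeated twice. Where inhibition stayed under 50%, the measured percentage is reported in parentheses.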

Experiment [5] deals with PBMC. The experiment in a line: Cytotoxicity towards uninfected PBMC cell lines. The experiment is classed as functional. The following applies: Homo sapiens. The essentials:
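Uninfected PBMC incubated 7 days with compound; viability by colorimetric MTT assay. Triplicate per concentration, experiment repeated twice.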

In experiment [6] the test system is PBMC. The experiment in a line: (§5) Anti-HIV-1 activity against PBMC cell lines. The experiment is classed as functional, cell-based. The following applies: Homo sapiens. The essentials:
(§6)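 Infected PBMC grown 7 days with graded compound concentrations after virus incubation; HIV-1 production measured as reverse transcriptase activity in culture supernatant. Triplicate per concentration, whole experiment done twice.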

Experiment [7] concerns PBMC. Described as §5. The experiment is classed as functional, Homo sapiens. The essentials: as §6
Experiment [8] relates to MT4. The description is as §3. The experiment is classed as functional. The following applies: Homo sapiens. The essentials: as §4
The test system of experiment [9] is MT4. The experiment is described as §1. Type of experiment: functional, Homo sapiens. The essentials:
as §2

The structures appear in SMILES notation.

Turning to `COC(=O)C(CCCN=C(N)N)NC(=O)CCNC(=O)c1cccc(-c2c3cc(N)ccc3c3ccc(N)cc3[n+]2C)c1` (centres undefined), the IC50 in the experiment with CEM-SS [1] was 83 µM; with MT4 [4], over 100 µM; in the experiment on PBMC [6], 78 µM. The CC50 in the experiment with CEM-SS [2] is 85 µM; in the experiment with MT4 [3] it was 21 µM; with PBMC [5], 47 µM.
In the case of `COC(=O)C(CCCN=C(N)N)NC(=O)CCCCCNC(=O)c1cccc(-c2c3cc(N)ccc3c3ccc(N)cc3[n+]2C)c1` (centres undefined), the IC50 in the experiment with CEM-SS [1] is over 100 µM; in the experiment on MT4 [4], over 100 µM; with PBMC [6] it was 89 µM. The CC50 in the experiment with CEM-SS [2] was over 100 µM; in the experiment on MT4 [3], 60 µM; with PBMC [5] it was over 100 µM.
On to `C[n+]1c(-c2cccc(C(=O)NCCC(=O)NC(CCCN=C(N)N)C(=O)O)c2)c2cc(N)ccc2c2ccc(N)cc21` (centres undefined), for which the IC50 is over 100 µM in the experiment on CEM-SS [1], over 100 µM in the experiment with MT4 [4] and 73 µM in the experiment on PBMC [6]. The CC50 with CEM-SS [2] was over 100 µM; in the experiment on MT4 [3], 47 µM; with PBMC [5], over 100 µM.
As to `C[n+]1c(-c2cccc(C(=O)O)c2)c2cc(N)ccc2c2ccc(N)cc21`, the values for the IC50 in the experiment on CEM-SS [1], in the experiment with MT4 [4] and with PBMC [6] were 95 µM, over 100 µM and 20 µM, respectively. Moreover, the CC50 in the experiment on CEM-SS [2] was over 100 µM; with MT4 [3] it was 42 µM; with PBMC [5], 44 µM.
For `C[n+]1c(-c2cccc(C(=O)NCCCCCC(=O)NC(CCCN=C(N)N)C(=O)O)c2)c2cc(N)ccc2c2ccc(N)cc21.[Cl-]` (centres undefined), the IC50 in the experiment with CEM-SS [1], in the experiment on MT4 [4] and in the experiment with PBMC [6] was over 100 µM throughout. In addition, the figures for the CC50 with CEM-SS [2], in the experiment on MT4 [3] and in the experiment on PBMC [5] were over 100 µM, 59 µM and over 100 µM, respectively. The compound also showed an Inhibition in the experiment with PBMC [7] of 40%.
Take `C[n+]1c(-c2cccc(C(=O)NCCCCCC(=O)NCCC(=O)NC(CCCN=C(N)N)C(=O)O)c2)c2cc(N)ccc2c2ccc(N)cc21` (centres undefined): the IC50 with CEM-SS [1] came to 2.4 µM; in the experiment with MT4 [4] it was 11 µM; with PBMC [6], 2.5 µM. Moreover, the CC50 with CEM-SS [2], in the experiment with MT4 [3] and in the experiment with PBMC [5] was over 100 µM throughout.
`COC(=O)C(CCCN=C(N)N)NC(=O)CCNC(=O)CCCCCNC(=O)c1cccc(-c2c3cc(N)ccc3c3ccc(N)cc3[n+]2C)c1.[Cl-]` (centres undefined): the values for the IC50 with CEM-SS [1], with MT4 [4] and in the experiment with PBMC [6] were 4.6 µM, over 100 µM and 8.7 µM, respectively. The CC50 with CEM-SS [2], with MT4 [8] and in the experiment with PBMC [5] was over 100 µM each time. The Inhibition with MT4 [9] is reported as 45%.

One may read the IC50 as the concentration that inhibits the measured activity by half. A low value points to higher potency. As usually defined, the CC50 is the concentration that lowers cell viability or growth by half. The low end stands for greater toxicity to the cells, the high end for lower toxicity to the cells. Usually Inhibition stands for the share of the control response that was lost under treatment. A high value points to strong suppression.

The values are drawn from ChEMBL document CHEMBL1132425, “Synthesis and antiviral activity of ethidium-arginine conjugates directed against the TAR RNA of HIV-1” (J Med Chem, 1999).
